High-throughput results as filed in PubChem BioAssay.
MrgX1 agonist – activates human MrgX1 receptor signaling; B-score at 10 µM; 310,000 tested, 0.44% active; MrgX1-HEK293 cells, Fluo-4 calcium fluorescence, agonist mode; active compounds read high; Q96LB2;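 active = calcium response B-score plate-corrected fluorescence ratio at least 3 library SD, with starting fluorescence B-score inside 5 SD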
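Test system: HEK293 cells stably expressing human MrgX1 receptor; Input: fifteen thousand cells per well; Dosing: compound delivered in addition one of three; Schedule: overnight seeding, then 1 h dark dye loading; Technique: Fluo-4 NW calcium fluorescence; Measure: B-scored fluorescence response ratio; Controls: positive and negative controls per plate.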
MrgX1 antag – antagonists of human MrgX1 receptor; MRGX1-HEK293 calcium flux, Fluo-4, BAM8-22 antagonism; active compounds read low; B-score at 10 µM; 310,000 tested, 1.3% active; Q96LB2;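 active = calcium-response B-score plate-corrected more than 3 library SD below zero, starting fluorescence within 5 deviations, no agonist response on first addition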;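 also: peak minus trough fluorescence over baseline after final BAM8-22 challenge near maximal dose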
KCC2 mod – KCC2 (human) Cl- transport modulation | B-score of Tl+ flux slope (higher = more flux/activation; lower = inhibition) at 10 µM | AID 1456 | KCC2 cells, thallium flux FluoZin-2 fluorescence | 190,000 tested, 2.2% active;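 active = thallium flux slope and its plate-corrected score both differing from the plate sample mean at a set confidence after two filtering rounds, in either direction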;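 also: slope of fluorescence scaled to starting intensity during 10 to 20 s after thallium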
RGS4 act – potentiators or activators of RGS4; 310,000 tested, 0.92% active; B-score at 10 µM; HEK293 M3R/inducible RGS4, carbachol calcium flux Fluo4; active compounds read low;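 active = B-score of the integrated calcium signal more than 4 SD below the library mean, with starting fluorescence not abnormally high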;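 also: negative B-score means reduced calcium response which marks RGS4 activation or potentiation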
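System: HEK293 FlpIn-TREx cells, stable M3R, doxycycline-inducible RGS4. Timing: overnight RGS4 induction, 30 min dye load 37 °C, 20 min compound RT. Also added: carbachol, ECmax concentration. Measured by: Fluo4 fluorescence kinetic imaging of calcium. Evaluation: integrated calcium ratio converted to B score.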
MrgX1 PAM – allosterically activates human MrgX1 receptor signaling; MrgX1-HEK293, Fluo-4 calcium flux, FDSS; active compounds read high; B-score at 10 µM; 310,000 tested, 0.63% active;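 active = plate-corrected calcium response at least 3 library SD above typical, normal starting fluorescence, not activating the receptor alone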;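 also: compound read alongside a low EC10 to EC30 dose of BAM8-22 agonist; peak minus trough fluorescence over baseline measured at the second addition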
RGS4 block – human RGS4 inhibition | P49798 | HEK293 M3R/RGS4 inducible, Fluo-4 calcium flux; active compounds read high; triggered by carbachol at its EC20 | B-score at 10 µM | 310,000 tested, 0.45% active | AID 463165;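 active = B-score, a plate-corrected calcium signal, over three deviations above library mean, with baseline fluorescence within five deviations of library mean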;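 also: RGS4 expression induced by doxycycline in cells with stable M3 receptor; B-score is computed from the integrated fluorescence ratio over baseline after carbachol; higher B-score means a larger calcium signal and so more RGS4 inhibition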
RGS4 inh valid – validation of RGS4 inhibitors. 1,700 tested, 65% active. shares compounds with RGS4 block. calcium response, % at 10 µM. HEK293 M3R/RGS4, carbachol calcium Fluo-4 fluorescence; carbachol added at its EC20; 0 = buffer wells, 100 = carbachol control;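 active = duplicate-averaged calcium response above the buffer-only control mean plus 5 SD of those controls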;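 also: integrated fluorescence ratio F max minus min over baseline F0; higher response in RGS4-induced cells means RGS4 inhibition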
RGS4 uninduced – non-induced cell nonspecific activity of RGS4 inhibitors. shares compounds with RGS4 block. HEK293 M3R non-induced, carbachol calcium Fluo-4; submaximal (EC20) carbachol stimulus; buffer wells 0%, carbachol control wells 100%. activity (percent), % at 10 µM. 1,900 tested, 20% active. AID 493000; call rule not given here;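 also: RGS4 induction absent so cells express M3R without RGS4; higher means more calcium signal and flags a non-specific hit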
RGS4 inh ctr2 – second RGS4 inhibitor counter-screen in uninduced cells lacking carbachol. shares compounds with RGS4 block. HEK293 M3R/RGS4 non-induced, Fluo-4 calcium, no carbachol; normalised: buffer wells 0%, carbachol wells 100%. calcium response (agonist-mode artifact), % at 10 µM. 1,900 tested, 22% active. AID 493001;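 active = duplicate-averaged calcium rise in uninduced cells above buffer wells' mean plus 5 SD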
Active calls of the source: *; i = inactive; . = not tested or not shown. A selection: hits, their analogues and other compounds. The true share with any hit is near 4.7%.

SMILES	MrgX1 agonist	MrgX1 antag	KCC2 mod	RGS4 act	MrgX1 PAM	RGS4 block	RGS4 inh valid	RGS4 uninduced	RGS4 inh ctr2
O=C(O)c1cccc(CN2C(=O)S/C(=C/c3cccc([N+](=O)[O-])c3)C2=O)c1	i	i	-1.4	i	i	26*	62%*	73%*	i
COc1ccc(-c2csc(Nc3ccc(S(=O)(=O)Nc4cc(C)on4)cc3)n2)cc1C	i	i	-2	i	i	13*	i	46%*	i
Oc1c(Br)cc(Br)cc1CNc1ccc(F)cc1	i	i	.	i	i	6.5*	i	i	i
COc1ccccc1NC(=O)CC1S/C(=N/N=C2\CCCc3ccccc32)NC1=O (configuration not stated)	i	i	.	i	i	6.1*	60%*	62%*	i
CCNc1nc(Oc2c(Cl)cccc2Cl)cc(C(F)(F)F)n1	i	i	0.57	i	i	i	.	.	.
COCCNC(=O)C(c1ccc(O)cc1)N(Cc1cccs1)C(=O)CCC(=O)Nc1ccccn1 (configuration not stated)	i	i	.	i	i	i	.	.	.
N#C/C(=C\c1ccccc1OCc1ccc(C(=O)O)cc1)C(=O)Nc1ccc(O)cc1	i	i	0.94	i	i	6.9*	14%*	i	i
O=C(CC1S/C(=N/N=C2CCCCCC2)NC1=O)Nc1ccccc1C(F)(F)F (configuration not stated)	i	i	.	i	i	i	.	.	.
Cc1sc(NC(=O)c2ccc(F)cc2)c(CN2CCCCCC2)c1C	i	i	-2	i	i	i	.	.	.
CCOCCCNC(=O)CCCn1nc(C)n2c(cc3sccc32)c1=O	i	i	0.00074	i	i	i	.	.	.
COc1ccc(/C=C/C(=O)c2ccc3c(c2)OCCO3)cc1[N+](=O)[O-]	i	i	-0.34	i	i	8.1*	6.0%*	i	i
N#Cc1c(-c2ccccc2)c(-c2ccccc2)nn(CC(=O)NNC(=O)Nc2ccccc2)c1=O	i	i	0.034	i	i	i	i	i	i
CC(C)Sc1cc(N2CCOCC2)nc(-c2ccccc2)n1	i	i	0.2	i	i	i	i	30%*	10%*
Cc1ccc2cc(CN(C(=O)c3ccco3)c3ccccc3)c(=O)[nH]c2c1	i	i	-0.055	i	i	5.4*	i	i	i
O=C(/C=C/c1ccccc1)/C=C/c1ccccc1	i	i	-0.38	i	i	6.3*	27%*	38%*	i
C/C(=N\NC(=O)c1ccc2c(c1)OCO2)c1ccc(NC(=O)CCCC(=O)O)cc1	i	i	.	i	i	i	.	.	.
O=C(Oc1ccc(-c2nnco2)cc1)C1CCN(C(=O)c2ccc(F)cc2)CC1	i	i	.	i	i	i	.	.	.
CC1=C(CO)C(=O)OC([C@@H](C)C2CC[C@H]3C4C[C@H]5O[C@]56[C@@H](O)C=CC(=O)[C@]6(C)C4CC[C@]23C)C1 (some centres not stated)	i	i	-0.44	i	i	13*	32%*	i	i
O=C(Nc1cccc(S(=O)(=O)N2CCOCC2)c1)C1CCCN(C(=O)c2ccc(Cl)cc2)C1 (configuration not stated)	i	i	-0.22	i	i	i	.	.	.
CCCCNc1c(C(=O)OCC)c(C)nc2c1cnn2CC	i	i	.	i	i	10*	7.5%*	28%*	i
Cc1cccc(NC(=O)CN(C)S(=O)(=O)c2cnc[nH]2)c1	i	i	-0.15	i	i	i	.	.	.
Cc1cc(F)ccc1S(=O)(=O)N1CCCOC1CNC(=O)C(=O)NCc1ccc2c(c1)OCO2 (configuration not stated)	i	i	.	i	i	i	.	.	.
Cc1cccc([C@@H]2[C@@H]3C(=O)N(Cc4ccccc4)C(=O)[C@@H]3[C@]3(Cc4ccccc4)C(=O)N(c4ccc(C(F)(F)F)cc4)C(=O)N23)c1	i	i	.	i	i	i	.	.	.
Cc1ccc(/C=C/C(=O)N2CC(C)CC(C)C2)o1 (configuration not stated)	i	i	0.19	i	i	19*	31%*	i	i
CCn1c(C)c(C(=O)c2ccccc2)c(C#N)c1C(=O)O	i	i	.	i	i	i	.	.	.
SMILES	MrgX1 agonist	MrgX1 antag	KCC2 mod	RGS4 act	MrgX1 PAM	RGS4 block	RGS4 inh valid	RGS4 uninduced	RGS4 inh ctr2
Cc1ccc2cc(CN(Cc3ccc4c(c3)OCO4)Cc3nnnn3Cc3ccco3)c(=O)[nH]c2c1	i	i	-1.8	i	i	i	i	i	8.5%*
CNC(=S)N1CCN(C(=O)C2CCCO2)CC1 (configuration not stated)	i	i	1.9	i	i	4.7*	i	i	i
CCC1Oc2ccccc2N(CC(=O)NCC2CCCO2)C1=O (configuration not stated)	i	i	.	i	i	i	.	.	.
O=C(CN1C(=O)COc2ccccc21)Nc1ccc(N2CCOCC2)cc1	i	i	.	i	i	i	.	.	.
O=C1Nc2cc(C(=O)N3CCOCC3)ccc2S/C1=C\c1ccccc1	i	i	.	i	i	i	.	.	.
CCOC(=O)C1(CCCc2ccccc2)CCN(C(=O)C2=C(C)OCCO2)CC1	.	.	-4.5	i	.	i	.	.	.
CC(Oc1ccc(Br)cc1)C(=O)O/N=C(\N)c1ccncc1 (configuration not stated)	i	i	.	i	i	i	.	.	.
Cc1nn2c(NCc3ccccn3)cc(C(C)C)nc2c1-c1ccccc1	i	i	0.1	i	i	i	.	.	.
Oc1ccc(-c2n[nH]c(C(F)(F)F)c2-c2ccccc2)c(O)c1	i	i	-0.087	i	i	25*	48%*	46%*	i
COc1cc(-c2nnn(CC(=O)NC3CCS(=O)(=O)C3)n2)ccc1OCc1ccccc1 (configuration not stated)	i	i	-2.1	i	i	i	.	.	.
CCN1C(=O)[C@H]2[C@@H](c3ccc(-c4ccc(OC)cc4)cc3)N[C@@](C)(C(=O)OC)[C@H]2C1=O	i	i	.	i	i	i	.	.	.
